# Experimental data from ChEMBL document CHEMBL1949570, “Quinoline- and isoquinoline-sulfonamide derivatives of LCAP as potent CNS multi-receptor-5-HT1A/5-HT2A/5-HT7 and D2/D3/D4-agents: the synthesis and pharmacological evaluation” (Bioorg Med Chem, 2012).
# Active and inactive are the calls of the source. The rule behind the calls is not given here.
# Columns and labels:
# [1] = molecular target: T1, 5-hydroxytryptamine receptor 1A (Rattus norvegicus, UniProt P19327); experiment: Displacement of [3H]8-OH-DPAT from rat hippocampus 5-HT1A receptor by liquid scintillation counter; format: tissue-based
# T1 sequence (P19327 whole entry): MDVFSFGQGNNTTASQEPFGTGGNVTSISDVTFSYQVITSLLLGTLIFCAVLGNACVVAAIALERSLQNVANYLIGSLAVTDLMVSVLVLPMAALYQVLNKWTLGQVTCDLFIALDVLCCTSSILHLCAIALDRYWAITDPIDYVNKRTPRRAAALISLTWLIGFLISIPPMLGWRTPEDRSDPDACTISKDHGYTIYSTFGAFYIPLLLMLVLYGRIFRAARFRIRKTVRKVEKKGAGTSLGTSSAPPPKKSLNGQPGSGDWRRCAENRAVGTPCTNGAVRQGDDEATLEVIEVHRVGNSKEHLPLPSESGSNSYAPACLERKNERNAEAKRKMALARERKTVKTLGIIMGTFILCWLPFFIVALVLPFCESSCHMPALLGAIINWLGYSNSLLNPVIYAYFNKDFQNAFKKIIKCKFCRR
# In short: (§1)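 Competition binding. 5-HT1A: rat hippocampus, [3H]-8-OH-DPAT. 5-HT2A: rat cortex, [3H]-ketanserin. D2: rat striatum, [3H]-spiperone. 5-HT6: human receptor stably in HEK293, [3H]-LSD. 5-HT7: human receptor stably in HEK293, [3H]-5-CT. Vacuum filtration on GF/B filters, ice-cold washes, scintillation counting.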
# Mus musculus [2] = experiment: […] activity in ip dosed Swiss albino mouse assessed as inhibition of DOI-induced head twitches administered 20 mins before DOI challenge measured for 20 mins; format: functional; conditions: for ED50: read-out: ID50 (the source's name)
# Mus musculus [3] = experiment: Antidepressant activity in Swiss albino mouse assessed as reduction in immobility time at 5 to 20 mg/kg measured for 4 mins by forced swim test; format: functional; parameters: scale not given: the % may be the effect or the level left; conditions: dose mg/kg 5-20
# In short: (§2)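 Porsolt forced swim in male Swiss albino mice. Drugs ip (10 ml/kg; 1% Tween 80 suspension, imipramine in water) 30 min before. Cylinder 25 cm high, 10 cm diameter, 6 cm water at 23–25 °C, 6 min session; immobility scored over final 4 min. 5–10 mice/dose; one-way ANOVA with Bonferroni.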
# [4] = molecular target: T2, 5-hydroxytryptamine receptor 7 (Homo sapiens, UniProt P34969); experiment: Displacement of [3H]5-CT form human cloned 5HT7 receptor expressed in human HEK293 cells by liquid scintillation counter; format: cell-based; in short: as §1
# T2 sequence (P34969 whole entry): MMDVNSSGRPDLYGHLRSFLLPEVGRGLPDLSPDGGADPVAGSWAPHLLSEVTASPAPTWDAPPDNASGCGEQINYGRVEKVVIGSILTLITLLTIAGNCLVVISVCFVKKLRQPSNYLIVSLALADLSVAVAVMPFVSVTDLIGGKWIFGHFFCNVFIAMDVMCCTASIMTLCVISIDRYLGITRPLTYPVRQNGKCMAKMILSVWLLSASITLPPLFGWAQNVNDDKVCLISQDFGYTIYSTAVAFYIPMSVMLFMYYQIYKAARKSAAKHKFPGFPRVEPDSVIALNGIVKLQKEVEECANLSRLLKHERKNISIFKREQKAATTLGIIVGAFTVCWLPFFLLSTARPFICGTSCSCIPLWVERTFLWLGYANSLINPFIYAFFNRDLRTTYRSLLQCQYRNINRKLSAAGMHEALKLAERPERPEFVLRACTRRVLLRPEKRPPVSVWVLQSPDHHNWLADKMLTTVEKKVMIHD
# Mus musculus [5] = experiment: Antidepressant activity in mouse assessed as spontaneous locomotor activity 5 to 20 mg/kg; format: functional, organism-based
# In short: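 Swiss albino mice given the forced swim doses ip 30 min before; placed individually in cages and channel crossings counted from 2 to 6 min with a multichannel activity monitor, matching the swim test observation period.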
# [6] = molecular target: 5-hydroxytryptamine receptor 2A (Rattus norvegicus, UniProt P14842); experiment: Displacement of [3H]Ketanserin from rat cortex 5-HT2A receptor by liquid scintillation counter; in short: as §1
# Chain of 5-hydroxytryptamine receptor 2A (P14842 whole entry): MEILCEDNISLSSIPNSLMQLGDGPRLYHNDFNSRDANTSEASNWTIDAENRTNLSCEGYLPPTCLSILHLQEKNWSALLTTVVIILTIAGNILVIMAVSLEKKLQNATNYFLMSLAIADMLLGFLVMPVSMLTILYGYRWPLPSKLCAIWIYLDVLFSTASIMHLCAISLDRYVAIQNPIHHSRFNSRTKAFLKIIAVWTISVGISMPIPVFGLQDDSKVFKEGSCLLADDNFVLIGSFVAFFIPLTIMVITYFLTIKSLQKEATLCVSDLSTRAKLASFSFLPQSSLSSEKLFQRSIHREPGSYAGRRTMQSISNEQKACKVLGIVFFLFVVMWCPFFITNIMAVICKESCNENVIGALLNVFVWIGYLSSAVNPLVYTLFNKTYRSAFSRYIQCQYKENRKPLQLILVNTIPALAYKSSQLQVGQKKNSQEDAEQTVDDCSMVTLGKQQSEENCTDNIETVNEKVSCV
# [7] = molecular target: 5-hydroxytryptamine receptor 6 (Homo sapiens, UniProt P50406); experiment: Displacement of [3H]-LSD from human full length cloned 5HT6 receptor expressed in human HEK293 cells by liquid scintillation counter; format: cell-based; in short: as §1
# Chain of 5-hydroxytryptamine receptor 6 (P50406 whole entry): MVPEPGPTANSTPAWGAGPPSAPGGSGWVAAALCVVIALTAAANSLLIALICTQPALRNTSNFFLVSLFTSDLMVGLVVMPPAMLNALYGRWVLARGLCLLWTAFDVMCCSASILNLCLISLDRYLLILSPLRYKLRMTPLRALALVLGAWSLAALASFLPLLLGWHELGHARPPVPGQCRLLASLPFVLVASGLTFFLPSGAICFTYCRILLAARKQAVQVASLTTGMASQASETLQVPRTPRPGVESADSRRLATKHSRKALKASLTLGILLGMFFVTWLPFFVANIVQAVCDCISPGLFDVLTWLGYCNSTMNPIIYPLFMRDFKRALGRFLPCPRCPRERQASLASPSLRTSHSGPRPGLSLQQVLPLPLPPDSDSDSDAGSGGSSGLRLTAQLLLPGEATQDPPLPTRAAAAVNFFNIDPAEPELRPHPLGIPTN
# Rattus norvegicus [8] = experiment: Anxiolytic activity in Wistar rat assessed as increase in open arm entries at 5 mg/kg after 5 mins by plus-maze test (reference value: 23.1 +/- […]); format: functional
# [9] = Selectivity ratio of compound Ki for rat hippocampus 5-HT1A receptor to human 5HT7 receptor; format: tissue-based
# In short: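 Ratio of Ki values from competition binding: rat hippocampus 5-HT1A with [3H]-8-OH-DPAT versus human 5-HT7 in HEK293 with [3H]-5-CT; Ki by Cheng–Prusoff from 7–9 concentrations in triplicate.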
# Mus musculus [10] = experiment: Antidepressant activity in Swiss albino mouse assessed as reduction in immobility time at 20 mg/kg measured for 4 mins by forced swim test; format: functional; in short: as §2
# D(2) dopamine receptor = D(2) dopamine receptor (Rattus norvegicus, UniProt P61169); experiment: Displacement of [3H]-spiperone from rat striatum dopamine D2 receptor by liquid scintillation counter; in short: as §1
# Chain of D(2) dopamine receptor (P61169 whole entry): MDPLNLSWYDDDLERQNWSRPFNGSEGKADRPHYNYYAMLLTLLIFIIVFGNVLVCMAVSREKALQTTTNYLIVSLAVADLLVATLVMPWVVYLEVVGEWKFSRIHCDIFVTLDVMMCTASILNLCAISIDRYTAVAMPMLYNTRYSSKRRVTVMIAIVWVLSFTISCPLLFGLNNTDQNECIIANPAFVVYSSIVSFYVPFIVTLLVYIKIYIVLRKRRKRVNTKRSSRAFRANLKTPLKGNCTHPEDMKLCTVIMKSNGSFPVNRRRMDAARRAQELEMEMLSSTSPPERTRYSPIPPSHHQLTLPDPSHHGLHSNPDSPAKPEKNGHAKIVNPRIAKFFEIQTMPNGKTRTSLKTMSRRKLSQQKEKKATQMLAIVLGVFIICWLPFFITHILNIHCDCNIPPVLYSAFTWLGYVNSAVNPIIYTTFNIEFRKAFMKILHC
# [11] = molecular target: T3, D(4) dopamine receptor (Homo sapiens) (UniProt P21917); experiment: Displacement of [3H]-methylspiperone from human cloned dopamine D4 receptor expressed in HEK293 cells at 10 '-7 M by liquid scintillation counter; format: cell-based
# T3 sequence (whole entry): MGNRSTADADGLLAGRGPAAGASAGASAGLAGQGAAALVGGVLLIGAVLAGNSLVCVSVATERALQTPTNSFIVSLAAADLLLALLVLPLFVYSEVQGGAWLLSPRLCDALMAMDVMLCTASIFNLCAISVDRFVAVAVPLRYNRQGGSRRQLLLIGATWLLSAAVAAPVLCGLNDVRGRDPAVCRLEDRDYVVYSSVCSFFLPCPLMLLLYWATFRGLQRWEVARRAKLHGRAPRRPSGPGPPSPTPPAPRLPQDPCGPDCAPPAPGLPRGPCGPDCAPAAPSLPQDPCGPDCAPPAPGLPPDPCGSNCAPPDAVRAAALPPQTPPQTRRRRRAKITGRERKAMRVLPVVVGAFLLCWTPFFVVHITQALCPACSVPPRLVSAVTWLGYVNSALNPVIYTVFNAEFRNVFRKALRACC
# Rattus norvegicus [12] = experiment: Anxiolytic activity in Wistar rat assessed as increase in time spent in open arms at 2.5 mg/kg after 5 mins by plus-maze test (reference value: 7.9 +/- 1.4 %); format: functional
# Rattus norvegicus [13] = experiment: Anxiolytic activity in Wistar rat assessed as increase in Y ambulations at 2.5 mg/kg for 5 mins by general locomotor activity test; format: functional, organism-based; parameters: dose 2.5 mg/kg
# Rattus norvegicus [14] = experiment: Anxiolytic activity in Wistar rat assessed as increase in open arm entries at 2.5 mg/kg after 5 mins by plus-maze test (reference value: 23.1 +/- […]); format: functional
# Rattus norvegicus [15] = experiment: Anxiolytic activity in Wistar rat assessed as increase in total distance at 2.5 mg/kg for 5 mins by general locomotor activity test; format: functional, organism-based; parameters: dose 2.5 mg/kg
# Mus musculus [16] = experiment: […] activity in Swiss albino mouse assessed as inhibition of apomorphine-induced climbing behavior administered 10 mins before apomorphine challenge measured for 2 mins; format: functional
# In short: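 Male Swiss albino mice; compounds ip in 1% Tween 80 suspension, 10 min before apomorphine 3 mg/kg. Climbing time (2–4 paws on bar wall) recorded for 2 min starting 20 min after apomorphine.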
# [17] = molecular target: D(3) dopamine receptor (Homo sapiens) (UniProt P35462); experiment: Displacement of [3H]-methylspiperone from human cloned dopamine D3 receptor expressed in HEK293 cells at 10 '-7 M by liquid scintillation counter; format: cell-based
# Chain of D(3) dopamine receptor (Homo sapiens) (P35462 whole entry): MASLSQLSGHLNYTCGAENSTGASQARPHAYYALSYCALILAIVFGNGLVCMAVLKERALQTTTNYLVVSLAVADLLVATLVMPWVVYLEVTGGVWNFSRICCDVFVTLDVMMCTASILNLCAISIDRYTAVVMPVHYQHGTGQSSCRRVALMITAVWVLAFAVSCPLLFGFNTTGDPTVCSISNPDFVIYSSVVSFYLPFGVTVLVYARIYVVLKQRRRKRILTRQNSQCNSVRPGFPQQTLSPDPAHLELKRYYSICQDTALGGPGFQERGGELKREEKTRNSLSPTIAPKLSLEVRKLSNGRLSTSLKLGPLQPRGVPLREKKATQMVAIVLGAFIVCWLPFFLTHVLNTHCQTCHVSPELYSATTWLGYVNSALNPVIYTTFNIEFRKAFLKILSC
# Mus musculus [18] = experiment: Antidepressant activity in Swiss albino mouse assessed as reduction in immobility time at 10 mg/kg measured for 4 mins by forced swim test; format: functional; in short: as §2
# Rattus norvegicus [19] = experiment: Anxiolytic activity in Wistar rat assessed as increase in time spent in open arms at 5 mg/kg after 5 mins by plus-maze test (reference value: 7.9 +/- 1.4 %); format: functional
# Mus musculus [20] = experiment: Antipsychotic activity in CD1 mouse assessed as inhibition of MK-801-induced hyperactivity measuring number of crossings at 5 to 30 mg/kg measured every 5 mins for 1 hr; format: functional, organism-based
# In short: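 Male CD-1 mice; test compound ip 30 min before, MK-801 0.2 mg/kg (in water) ip 15 min before testing. After 30 min habituation, crossings counted for 60 min, recorded every 5 min. 5–10 mice/group; mean ± SEM; one-way ANOVA, Bonferroni versus vehicle + MK-801.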
# [21] = molecular target: T2, 5-hydroxytryptamine receptor 7; experiment: Antagonist activity at human cloned 5HT7 receptor expressed in human CHO cells assessed as adenylate cyclase activity by cAMP accumulation assay; format: functional, cell-based
# In short: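 CHO cells stably expressing human 5-HT7 receptor; intracellular cAMP (adenylate cyclase) measured, expressed as % of maximal effect of 300 nM serotonin. Compounds tested at 5 concentrations spanning 10^-4–10^-9 in antagonist mode. KB from IC50 by modified Cheng–Prusoff, KB = IC50/(1+A/EC50A), A = reference agonist concentration.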
# Rattus norvegicus [22] = experiment: Anxiolytic activity in Wistar rat assessed as increase in open arm entries at 10 mg/kg after 5 mins by plus-maze test (reference value: 23.1 +/- […]); format: functional
# [23] = molecular target: T3, D(4) dopamine receptor (Homo sapiens); experiment: Displacement of [3H]-methylspiperone from human cloned dopamine D4 receptor expressed in HEK293 cells at 10 '-6 M by liquid scintillation counter; format: cell-based
# Mus musculus [24] = experiment: Antipsychotic activity in CD1 mouse assessed as reduction in spontaneous locomotor activity measuring number of crossings at 10 to 30 mg/kg every 5 mins for 1 hr; format: functional, organism-based
# In short: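 Male CD-1 mice; compound or reference ip 30 min before test plus vehicle. After 30 min habituation in individual cages, crossings counted over 1 h, recorded every 5 min; mean ± SEM; one-way ANOVA, Bonferroni.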
# [25] = molecular target: D(3) dopamine receptor (Homo sapiens) (UniProt P35462); experiment: Displacement of [3H]-methylspiperone from human cloned dopamine D3 receptor expressed in HEK293 cells at 10 '-6 M by liquid scintillation counter; format: cell-based
# Rattus norvegicus [26] = experiment: Anxiolytic activity in Wistar rat assessed as increase in time spent in open arms at 10 mg/kg after 5 mins by plus-maze test (reference value: 7.9 +/- 1.4 %); format: functional
smiles,measurement,setting,value
Cl.O=S(=O)(NCCCCN1CCN(c2cccc(Cl)c2)CC1)c1cnc2ccc(Cl)cc2c1,Ki,[1],0.208 µM
same,inhibition,Mus musculus [2],Dose-dependent effect
same,ED50,Mus musculus [2],4.75 mg/kg
same,Activity,Mus musculus [3],44%
same,Ki,[4],0.088 µM
same,Activity,Mus musculus [5],inactive
same,Ki,[6],0.056 µM
same,Ki,[7],0.155 µM
Cl.O=S(=O)(c1cncc2ccccc12)N1CCC(CCN2CCN(c3ccc(Cl)cc3)CC2)CC1,Ki,[1],3.21 µM
same,Activity,Rattus norvegicus [8],32.9%
same,Ratio Ki,[9],68
same,inhibition,Mus musculus [2],Dose-dependent effect
same,ED50,Mus musculus [2],20.3 mg/kg
same,Activity,Mus musculus [10],Active
same,Ki,D(2) dopamine receptor,0.06 µM
same,inhibition,[11],70%
same,Activity,Rattus norvegicus [12],25%
same,Activity,Rattus norvegicus [13],Active
same,Activity,Rattus norvegicus [14],36.4%
same,Activity,Rattus norvegicus [15],Active
same,Ki,[4],0.047 µM
same,inhibition,Mus musculus [16],Dose-dependent effect
same,ED50,Mus musculus [16]; read-out: ID50 (the source's name),25.5 mg/kg
same,inhibition,[17],67%
same,Activity,Mus musculus [18],Active
same,Ki,[6],0.059 µM
same,Activity,Rattus norvegicus [19],19.4%
same,inhibition,Mus musculus [20],Active
same,Kb,[21],0.09 µM
same,Ki,[7],16.7 µM
same,Activity,Rattus norvegicus [22],40.3%
same,inhibition,[23],98%
same,Activity,Mus musculus [24],inactive
same,inhibition,[25],93%
same,Activity,Rattus norvegicus [26],29.3%
